# Reference: ChEMBL document CHEMBL1212828, “Synthesis and biological evaluation of novel pyrazole compounds” (Bioorg Med Chem, 2010)
# pEC50, pIC50: −log10 of the molar value. Active and inactive are the calls of the source. No cut-off for these calls is given here.
# What was measured:
# Rattus norvegicus [1] = assay: Antiinflammatory activity in Wistar albino rat assessed as inhibition of formalin-induced paw edema at 20 mg/kg, po administered 1 hr prior to formalin challenge measured after 2 hrs relative to control; type: functional
# Procedure, shortened: (§1)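 Male Wistar rats, 180–200 g, groups of five; single oral dose 1 h before 2% formalin (0.1 mL) into subplantar left hind paw under light ether anaesthesia. Paw volume read by water plethysmometer at baseline and 1, 2, 3, 4 h; % inhibition = control (Vt−Vo) minus treated (Vt−Vo), over control, ×100. Means ± SEM; ANOVA with Student–Newman–Keuls.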
# Rattus norvegicus [2] = assay: Antiinflammatory activity in Wistar albino rat assessed as inhibition of formalin-induced paw edema at 20 mg/kg, po administered 1 hr prior to formalin challenge measured after 3 hrs relative to control; type: functional; procedure, shortened: as §1
# Rattus norvegicus [3] = assay: Antiinflammatory activity in Wistar albino rat assessed as inhibition of turpentine oil-induced granuloma at 20 mg/kg, po qd for 7 days post turpentine oil challenge measured on day 8; type: functional
# Procedure, shortened: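 In ether-anaesthetized male Wistar rats (five per group) a dorsal subcutaneous pouch is formed with 2 mL air, then 0.5 mL turpentine oil is injected. Oral dosing at 20 mg/kg starts 1 h before turpentine and continues 7 days. On day 8 the exudate is drawn by syringe and its volume recorded; % inhibition = (Vcontrol − Vtreated)/Vcontrol × 100.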
# Rattus norvegicus [4] = assay: Antiinflammatory activity in Wistar albino rat sub-acute inflammatory model assessed as inhibition of formalin-induced paw edema at 20 mg/kg, po administered 1 hr prior to formalin challenge measured on day 1 relative to control; type: functional
# Procedure, shortened: (§2)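 Male Wistar rats, 180–200 g, five per group, dosed orally 20 mg/kg daily for 7 consecutive days. Formalin (2%, 0.1 mL) injected subplantar into left hind paw under light ether 1 h after dosing, repeated on day 3. Paw volume measured plethysmographically on days 1 and 8; inhibition expressed relative to untreated controls.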
# Rattus norvegicus [5] = assay: Antiinflammatory activity in Wistar albino rat assessed as inhibition of formalin-induced paw edema at 20 mg/kg, po administered 1 hr prior to formalin challenge measured after 1 hr relative to control; type: functional; procedure, shortened: as §1
# [6] = Acute toxicity in Wistar albino rat after 24 hrs; type: organism-based; conditions: in vivo, read-out: ALD50
# Procedure, shortened: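 Male Wistar albino rats (180–200 g), fasted 24 h, groups of five; compound given orally in graded doses of 0.1–3.0 g/kg. Mortality recorded at each dose after 24 h to estimate approximate acute lethal dose (ALD50).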
# Rattus norvegicus [7] = assay: Antiinflammatory activity in po dosed Wistar albino rat assessed as inhibition of formalin-induced paw edema after 3 hrs relative to control; type: functional
# Rattus norvegicus [8] = assay: Toxicity in Wistar albino rat assessed as ulcerogenic activity at 300 mg/kg, po qd for 3 days; type: organism-based; design: dose 300 mg/kg, route oral; conditions: in vivo, 72 h
# Procedure, shortened: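 Rats in groups of five, fasted 12 h with water ad libitum; oral dosing in two equal portions at 0 and 12 h for three days, 300 mg/kg per day; control given 1% gum acacia. Killed 6 h after last dose; stomach opened along greater curvature, saline-washed, inspected under 3× lens for hyperemia, hemorrhage, erosion or ulcer.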
# Rattus norvegicus [9] = assay: Antiinflammatory activity in Wistar albino rat sub-acute inflammatory model assessed as inhibition of formalin-induced paw edema at 20 mg/kg, po administered 1 hr prior to formalin challenge measured on day 8 relative to control; type: functional; procedure, shortened: as §2
# Rattus norvegicus [10] = assay: Antiinflammatory activity in Wistar albino rat assessed as inhibition of formalin-induced paw edema at 20 mg/kg, po administered 1 hr prior to formalin challenge measured after 4 hrs relative to control; type: functional; procedure, shortened: as §1
# THP-1 [11] = assay: Antiinflammatory activity in human THP1 cells assessed as reduction in LPS and IFN-gamma-induced MCP level after 24 hrs; type: functional, cell-based; conditions: Homo sapiens, THP-1, 24 h; read-out: IC50
# Procedure, shortened: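 THP-1 cells (5 × 10^5 cells/mL, DMEM-F12 with 5% FBS) pretreated 15 min with compound or DMSO vehicle, then stimulated with 0.5 µg/mL LPS plus 150 U/mL IFN-γ. After 24 h, MCP-1 in cell-free medium measured by ELISA. IC50 estimated from concentration–response; randomized block ANOVA.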
# THP-1 [12] = assay: Neuroprotective activity against LPS and IFN-gamma-stimulated neurotoxin production in human THP1 cell assessed as inhibition of THP1 cell secretion-induced toxicity to human SH-SY5Y cells after 72 hrs by MTT assay; type: functional, cell-based; conditions: THP-1, 72 h
# Procedure, shortened: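 THP-1 cells pretreated 15 min with compound, then stimulated with LPS (0.5 µg/mL) plus IFN-γ (150 U/mL) for 24 h. Cell-free supernatant transferred to SH-SY5Y cells plated 24 h earlier (2 × 10^5 cells/mL). After 72 h, SH-SY5Y viability read by MTT (0.5 mg/mL, 1 h, 37 °C, OD570) or by LDH release (OD490, relative to Triton X-100 lysis). IC50 estimated.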
# SH-SY5Y = assay: Neuroprotective activity in human SH-SY5Y cells; type: functional, cell-based
# Procedure, shortened: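 SH-SY5Y cells seeded at 2 × 10^5/mL in DMEM-F12 with 5% FBS; after 24 h medium replaced by supernatant of THP-1 cells stimulated 24 h with LPS + IFN-γ, or by medium containing 250 µM H2O2, with compound added at transfer. Cell death measured by LDH assay 72 h later; five independent experiments; randomized block ANOVA.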
# THP-1 [13] = assay: Cytotoxicity against human THP1 cells assessed as reduction in cell viability; type: cell-based
# Procedure, shortened: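 THP-1 cells in DMEM-F12 with 5% FBS, 24-well plates, pretreated 15 min with compound or DMSO vehicle, then stimulated with LPS 0.5 µg/mL plus IFN-γ 150 U/mL for 24 h. Death read as supernatant LDH (iodonitrotetrazolium formazan, 490 nm, fraction of Triton X-100 lysate); survival by MTT; MCP-1 by ELISA. Concentration effects by randomized block ANOVA; 8–11 independent experiments.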
# [14] = target: T1, Prostaglandin G/H synthase 1 (Ovis aries) (UniProt P05979); assay: Inhibition of ovine COX1 at 100 uM
# T1 sequence (whole entry): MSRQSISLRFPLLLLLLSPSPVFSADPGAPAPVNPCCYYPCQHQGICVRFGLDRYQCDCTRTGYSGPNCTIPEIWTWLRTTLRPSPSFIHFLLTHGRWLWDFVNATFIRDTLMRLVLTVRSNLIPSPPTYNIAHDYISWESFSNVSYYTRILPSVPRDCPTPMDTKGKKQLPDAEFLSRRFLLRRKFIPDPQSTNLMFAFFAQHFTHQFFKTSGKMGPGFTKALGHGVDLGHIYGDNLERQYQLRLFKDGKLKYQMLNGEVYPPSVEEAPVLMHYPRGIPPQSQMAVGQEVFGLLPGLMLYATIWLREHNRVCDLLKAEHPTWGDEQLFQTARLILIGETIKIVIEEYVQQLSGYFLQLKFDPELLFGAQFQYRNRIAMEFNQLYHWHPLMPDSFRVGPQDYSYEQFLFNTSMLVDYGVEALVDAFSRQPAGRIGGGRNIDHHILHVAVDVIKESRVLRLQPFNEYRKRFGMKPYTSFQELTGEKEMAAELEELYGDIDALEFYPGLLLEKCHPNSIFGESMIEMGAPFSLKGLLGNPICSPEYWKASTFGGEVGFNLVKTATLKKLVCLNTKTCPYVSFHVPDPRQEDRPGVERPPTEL
# Procedure, shortened: (§3)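 Screening kit with ovine COX-1 and human recombinant COX-2, run per manufacturer's protocol; percent inhibition of prostaglandin production measured for each isoform.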
# [15] = target: T2, Prostaglandin G/H synthase 2 (Homo sapiens) (UniProt P35354); assay: Inhibition of human COX2 at 100 uM; procedure, shortened: as §3
# T2 sequence (whole entry): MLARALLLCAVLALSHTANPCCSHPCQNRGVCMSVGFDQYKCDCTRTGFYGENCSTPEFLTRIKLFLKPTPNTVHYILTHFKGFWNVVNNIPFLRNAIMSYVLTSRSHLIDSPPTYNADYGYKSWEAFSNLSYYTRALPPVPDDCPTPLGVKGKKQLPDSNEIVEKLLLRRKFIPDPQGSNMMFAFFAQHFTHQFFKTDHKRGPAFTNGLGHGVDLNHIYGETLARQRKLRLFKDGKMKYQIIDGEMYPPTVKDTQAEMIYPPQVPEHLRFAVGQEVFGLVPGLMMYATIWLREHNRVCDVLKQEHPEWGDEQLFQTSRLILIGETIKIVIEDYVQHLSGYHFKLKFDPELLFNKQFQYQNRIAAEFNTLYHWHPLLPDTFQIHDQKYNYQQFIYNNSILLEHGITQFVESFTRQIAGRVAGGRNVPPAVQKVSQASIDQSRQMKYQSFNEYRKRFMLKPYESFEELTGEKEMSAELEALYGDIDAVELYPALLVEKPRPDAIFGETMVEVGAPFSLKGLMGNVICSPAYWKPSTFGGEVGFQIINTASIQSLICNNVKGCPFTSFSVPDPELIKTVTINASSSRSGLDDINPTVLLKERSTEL
# SH-SY5Y (Homo sapiens) = assay: Neuroprotective activity against LPS and IFN-gamma-induced human THP1 cell supernatant-induced death of human SH-SY5Y cells after 72 hrs by MTT assay; conditions: THP-1
smiles,measurement,setting,value
C[C@@H](NC(=O)C(=O)Nc1c(C#N)cnn1-c1ccccc1)c1ccccc1,inhibition in vivo at 20 mg/kg,Rattus norvegicus [1],36%
same,inhibition in vivo at 20 mg/kg,Rattus norvegicus [2],44%
same,inhibition in vivo at 20 mg/kg,Rattus norvegicus [3],39%
same,inhibition in vivo at 20 mg/kg,Rattus norvegicus [4],39%
same,inhibition in vivo at 20 mg/kg,Rattus norvegicus [5],56%
same,LD50 at 24 h,[6],> 300 mg/kg
same,ED50,Rattus norvegicus [7],18.9 mg/kg
same,Activity,Rattus norvegicus [8],0%
same,inhibition in vivo at 20 mg/kg,Rattus norvegicus [9],33%
same,inhibition in vivo at 20 mg/kg,Rattus norvegicus [10],50%
Cc1ccc(-c2cc(C(F)(F)F)nn2-c2ccc(S(N)(=O)=O)cc2)cc1 [CELECOXIB],inhibition in vivo at 20 mg/kg,Rattus norvegicus [1],41%
same,inhibition in vivo at 20 mg/kg,Rattus norvegicus [2],56%
same,inhibition in vivo at 20 mg/kg,Rattus norvegicus [3],46%
same,pIC50,THP-1 [11],4.15
same,inhibition in vivo at 20 mg/kg,Rattus norvegicus [4],37%
same,inhibition in vivo at 20 mg/kg,Rattus norvegicus [5],38%
same,ED50,Rattus norvegicus [7],15.7 mg/kg
same,Activity,Rattus norvegicus [8],0%
same,inhibition in vivo at 20 mg/kg,Rattus norvegicus [9],41%
same,inhibition in vivo at 20 mg/kg,Rattus norvegicus [10],47%
same,pIC50,THP-1 [12],5.30
COC(=O)c1nc2c(cnn2-c2ccccc2)c(=O)[nH]1,Activity,SH-SY5Y,inactive
same,pIC50,THP-1 [11],4.00
same,pEC50,THP-1 [13],4.40
same,inhibition,[14],16.4%
same,inhibition,[15],14.2%
same,pIC50,THP-1 [12],4.70
same,Activity,SH-SY5Y (Homo sapiens),Active
COc1ccc2c(c1)c(CC(=O)O)c(C)n2C(=O)c1ccc(Cl)cc1 [INDOMETHACIN],Activity,Rattus norvegicus [8],100%
N#Cc1cnn(-c2ccccc2)c1NC(=O)C(=O)NCCCN1CCOCC1,pIC50,THP-1 [11],< 3.30
same,pEC50,THP-1 [13],< 3.30
same,pIC50,THP-1 [12],4.00
N#Cc1cnn(-c2ccccc2)c1NC(=O)C(=O)NCCc1ccccc1,pEC50,THP-1 [13],5.00
N#Cc1cnn(-c2ccccc2)c1NC(=O)C(=O)NC1CCCCC1,pIC50,THP-1 [11],< 3.30
same,pEC50,THP-1 [13],4.10
same,pIC50,THP-1 [12],3.60
C[C@H](NC(=O)C(=O)Nc1c(C#N)cnn1-c1ccccc1)c1ccccc1,inhibition in vivo at 20 mg/kg,Rattus norvegicus [1],32%
same,inhibition in vivo at 20 mg/kg,Rattus norvegicus [2],38%
same,inhibition in vivo at 20 mg/kg,Rattus norvegicus [3],49%
same,inhibition in vivo at 20 mg/kg,Rattus norvegicus [4],41%
same,inhibition in vivo at 20 mg/kg,Rattus norvegicus [5],37%
same,LD50 at 24 h,[6],> 300 mg/kg
same,ED50,Rattus norvegicus [7],22.4 mg/kg
same,Activity,Rattus norvegicus [8],0%
same,inhibition in vivo at 20 mg/kg,Rattus norvegicus [9],35%
same,inhibition in vivo at 20 mg/kg,Rattus norvegicus [10],39%
